Type in all cases: functional
Assay [1] can be described thus: Cytotoxicity against human A4573 cells assessed as reduction in cell viability incubated for 48 hrs by CellTiter-Blue reagent based […] assay. As to conditions: A4573, 48 h. Put shortly: (§1)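 Cells seeded and grown to 60–80% confluency (usually 18–24 h), then treated 48 h with a range of concentrations prepared in each line's medium. CellTiter-Blue reagent added at the end of treatment and incubated 3–5 h at 37 °C, 5% CO₂. Fluorescence read at 560 nm excitation and 590 nm emission. IC50 from nonlinear regression, log(inhibitor) vs. normalized response.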
(In general: Resazurin is reduced to fluorescent resorufin, in cell work by metabolically active cells.)

The next assay concerns SAOS-2. Nature of the assay: Cytotoxicity against human SAOS-2 cells assessed as reduction in cell viability incubated for 48 hrs by CellTiter-Blue reagent based […] assay. As to conditions: SAOS-2, 48 h. Put shortly: as §1
Assay [2] in a line: Cytotoxicity against human TC71 cells assessed as reduction in cell viability incubated for 48 hrs by CellTiter-Blue reagent based […] assay. As to conditions: TC-71, 48 h. In outline:
as §1

For another assay, the system named is U2OS. Nature of the assay: Cytotoxicity against human U2OS cells assessed as reduction in cell viability incubated for 48 hrs by CellTiter-Blue reagent based […] assay. Put shortly: as §1
A further assay has as its system TC-32. In words: Cytotoxicity against human TC-32 cells assessed as reduction in cell viability incubated for 48 hrs by CellTiter-Blue reagent based […] assay. The following applies: TC-32, 48 h. Put shortly:
as §1

In general, IC50 refers to the concentration at which inhibition is half-maximal.

Some results are limits rather than exact numbers.

Regarding `Nc1ncnc2c1ncn2[C@@H]1O[C@H](CN2CCOCC2)[C@@H](O)[C@H]1F`, the IC50 (in assay [1]; in the assay with SAOS-2; in assay [2]; with U2OS; in the assay on TC-32) was not below 50 µM throughout.
For `CS(=O)(=O)C[C@H]1O[C@@H](n2cnc3c(N)nc(Cl)nc32)C[C@@H]1O`, the concentration for half-maximal inhibition (IC50) was not below 50 µM in assay [1]; not below 50 µM in the assay on SAOS-2; 36 µM in assay [2]; not below 50 µM with U2OS; not below 50 µM with TC-32.
Consider `Nc1nc(-c2cccnc2)nc2c1ncn2[C@H]1C[C@H](O)[C@@H](CO)O1`, for which the IC50 in assay [1] is 54.4 µM; in the assay on SAOS-2, 110 µM; in assay [2] it was 29.3 µM; with U2OS, 162 µM; with TC-32, 52.2 µM.
Taken in the same sequence, the figures for `CS(=O)(=O)C[C@H]1O[C@@H](n2cnc3c(N)nc(Cl)nc32)[C@@H](F)[C@@H]1O` were not below 50 µM, not below 50 µM, 31.4 µM, not below 50 µM and not below 50 µM.
With `Nc1nc(-c2ccoc2)nc2c1ncn2[C@@H]1O[C@H](CO)[C@@H](O)[C@@H]1F`, the IC50 (in assay [1]; in the assay on SAOS-2; in assay [2]; with U2OS; in the assay on TC-32) was not below 50 µM in each case.
In the case of `Nc1ncnc2c1ncn2[C@@H]1C[C@@H](O)[C@H](CN2CCOCC2)O1`, the concentration for half-maximal inhibition (IC50) (in assay [1]; in the assay with SAOS-2; in assay [2]; in the assay with U2OS; in the assay with TC-32) was not below 50 µM each time.

For the origin of these results see ChEMBL document CHEMBL5346918, “Design, synthesis and biological evaluation of Nucleosidic CD99 inhibitors that selectively reduce Ewing sarcoma viability” (Eur J Med Chem, 2023).
